From ChEMBL document CHEMBL2321763, “The role of the acidity of N-heteroaryl sulfonamides as inhibitors of bcl-2 family protein-protein interactions” (ACS Med Chem Lett, 2013)
pIC50, pKd: −log10 of the molar value. Values after ≈ are worked out from the molar mass of the structure shown.

What was measured:
[1] = target: T1, Apoptosis regulator Bcl-2 (Homo sapiens, UniProt P10415); test: Binding affinity to Bcl-2 (unknown origin) by surface plasmon resonance analysis
Toledo = test: Induction of apoptosis in human Toledo cells; assay type: functional; settings: read-out: LD50 (the source's name)
[2] = Solubility of compound in fasted state simulated intestinal fluid
Bcl-2-like protein 1 = Bcl-2-like protein 1 (Homo sapiens, UniProt Q07817); test: Inhibition of Bcl-xL/BAK (unknown origin) interaction
Chain of Bcl-2-like protein 1 (Q07817 whole entry): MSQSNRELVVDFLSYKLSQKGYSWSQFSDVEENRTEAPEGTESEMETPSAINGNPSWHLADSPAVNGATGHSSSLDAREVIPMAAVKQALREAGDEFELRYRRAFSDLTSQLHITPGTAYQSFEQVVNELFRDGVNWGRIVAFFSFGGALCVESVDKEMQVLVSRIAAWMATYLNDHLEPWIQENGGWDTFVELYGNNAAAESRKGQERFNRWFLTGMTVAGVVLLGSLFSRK

[3] = target: T1, Apoptosis regulator Bcl-2; test: Inhibition of Bcl-2/biotinylated BAK (unknown origin) interaction incubated for 1 hr by surface plasmon resonance analysis
[4] = Ratio of compound solubility to ABT-737 solubility in fasted state simulated intestinal fluid; assay type: physicochemical; settings: simulated gi fluid
Rattus norvegicus = test: AUC in Sprague-Dawley rat at 1 mg/kg, iv; assay type: ADME, organism-based, Plasma; design: dose 1 mg/kg, route intravenous; settings: in vivo
Summary of the method: (§1)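 Rats got a single 1 mg/kg iv dose for plasma clearance, AUC and Vdss, and a 10 mg/kg po dose for oral bioavailability (%F). The vehicle was a solution of either 10% PG, 5% cremophor EL and 85% citrate buffer, or 10% PG, Solutol and 40% water for injection.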

[5] = Volume of distribution at steady state in Sprague-Dawley rat at 1 mg/kg, iv and 10 mg/kg, po; assay type: ADME, organism-based; settings: in vivo, read-out: Vdss; summary of the method: as §1
[6] = Clearance in Sprague-Dawley rat plasma at 1 mg/kg, iv; assay type: ADME, organism-based; design: dose 1 mg/kg, route intravenous; summary of the method: as §1
[7] = Oral bioavailability in Sprague-Dawley rat at 10 mg/kg; assay type: ADME, organism-based; settings: in vivo; summary of the method: as §1

T1 sequence (P10415 whole entry): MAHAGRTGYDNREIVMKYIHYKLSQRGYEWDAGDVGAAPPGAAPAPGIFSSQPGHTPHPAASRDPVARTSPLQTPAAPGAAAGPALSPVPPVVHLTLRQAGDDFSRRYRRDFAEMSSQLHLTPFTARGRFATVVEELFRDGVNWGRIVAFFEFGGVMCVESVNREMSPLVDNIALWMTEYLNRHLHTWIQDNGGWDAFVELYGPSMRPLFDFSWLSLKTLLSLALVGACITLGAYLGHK

Compound	pKd [1]	CC50 (Toledo)	solubility [2]	pIC50 (Bcl-2-like protein 1)	pIC50 [3]	Ratio [4]	AUC (Rattus norvegicus)	Vd [5]	clearance [6]	bioavailability [7]
CN(C)CC[C@H](CSc1ccccc1)Nc1ccc(S(=O)(=O)Nc2ncnc3c2CCN(C2CCN(Cc4cc(F)ccc4-c4ccc(Cl)cc4)CC2)C3=O)cc1S(=O)(=O)C(F)(F)F	6.98	> 30 µM	63 µM (≈ 60.5 µg/mL)	7.66	6.85	–	–	–	–	–
CN(C)CC[C@H](CSc1ccccc1)Nc1ccc(S(=O)(=O)Nc2nc(Cl)nc3c2CCN(C2CCN(Cc4ccccc4-c4ccc(Cl)cc4)CC2)C3)cc1S(=O)(=O)C(F)(F)F	7.77	5.37 µM	22 µM (≈ 21.2 µg/mL)	7.70	7.49	–	–	–	–	–
CN(C)CC[C@H](CSc1ccccc1)Nc1ccc(S(=O)(=O)Nc2nc(C(F)(F)F)nc3c2CCN(C2CCN(Cc4ccccc4-c4ccc(Cl)cc4)CC2)C3)cc1S(=O)(=O)C(F)(F)F	8.00	3.9 µM	36 µM (≈ 35.9 µg/mL)	7.21	7.34	–	–	–	–	–
O=[N+]([O-])c1cc(S(=O)(=O)Nc2cccc3cc(N4CCN(Cc5ccccc5-c5ccc(Cl)cc5)CC4)ccc23)ccc1N[C@H](CCN1CCOCC1)CSc1ccccc1	–	> 30 µM	–	–	< 5.40	–	–	–	–	–
CN(C)CC[C@H](CSc1ccccc1)Nc1ccc(S(=O)(=O)Nc2cccc3cc(N4CCN(Cc5ccccc5-c5ccc(Cl)cc5)CC4)cnc23)cc1[N+](=O)[O-]	–	3.95 µM	44 µM (≈ 36.8 µg/mL)	–	7.17	–	–	–	–	–
CN(C)CC[C@H](CSc1ccccc1)Nc1ccc(S(=O)(=O)Nc2nn(C)c3nc(N4CCN(Cc5ccccc5-c5ccc(Cl)cc5)CC4)ncc23)cc1[N+](=O)[O-]	–	> 30 µM	–	–	5.07	–	–	–	–	–
CN(C)CC[C@H](CSc1ccccc1)Nc1ccc(S(=O)(=O)Nc2nnc3cc(N4CCN(Cc5ccccc5-c5ccc(Cl)cc5)CC4)cnn23)cc1[N+](=O)[O-]	8.10	4.8 µM	31 µM (≈ 25.7 µg/mL)	–	7.60	4	–	–	–	–
CN(C)CC[C@H](CSc1ccccc1)Nc1ccc(S(=O)(=O)NC2=NS(=O)(=O)c3cc(N4CCN(Cc5ccccc5-c5ccc(Cl)cc5)CC4)ccc32)cc1[N+](=O)[O-]	7.85	> 30 µM	< 5 µM	–	7.77	–	761 nmol/h	0.09 L/kg	25 mL/min/kg	–
O=S(=O)(Nc1nnc2n1CCN(C1CCN(Cc3ccccc3-c3ccc(Cl)cc3)CC1)C2)c1ccc(N[C@H](CCN2CCOCC2)CSc2ccccc2)c(S(=O)(=O)C(F)(F)F)c1	–	15.9 µM	9 µM (≈ 8.64 µg/mL)	–	6.50	–	–	–	–	–
O=S(=O)(Nc1ncnc2c1CN(C1CCN(Cc3ccccc3-c3ccc(Cl)cc3)CC1)C2)c1ccc(N[C@H](CCN2CCOCC2)CSc2ccccc2)c(S(=O)(=O)C(F)(F)F)c1	–	107 µM	70 µM (≈ 67 µg/mL)	–	6.13	–	–	–	–	–
CN(C)CC[C@H](CSc1ccccc1)Nc1ccc(S(=O)(=O)Nc2nnc3n2CCN(C2CCN(Cc4ccccc4-c4ccc(Cl)cc4)CC2)CC3)cc1S(=O)(=O)C(F)(F)F	8.30	3.47 µM	87 µM (≈ 81 µg/mL)	–	7.60	–	–	–	–	–
CN(C)CC[C@H](CSc1ccccc1)Nc1ccc(S(=O)(=O)Nc2ncnc3c2CCN(C2CCN(Cc4ccccc4-c4ccc(Cl)cc4)CC2)C3)cc1S(=O)(=O)C(F)(F)F	8.15	0.298 µM	64 µM (≈ 59.4 µg/mL)	7.62	7.72	–	0.232 µM·h	8.6 L/kg	68 mL/min/kg	< 5%
CN(C)CC[C@H](CSc1ccccc1)Nc1ccc(S(=O)(=O)Nc2ncnc3c2CCN(C2CCN(Cc4cc(F)ccc4-c4ccc(Cl)cc4)CC2)C3)cc1S(=O)(=O)C(F)(F)F	8.52	0.197 µM	25 µM (≈ 23.7 µg/mL)	7.13	7.48	–	–	–	–	–
CC(c1ccccc1-c1ccc(Cl)cc1)N1CCC(N2CCc3c(ncnc3NS(=O)(=O)c3ccc(N[C@H](CCN(C)C)CSc4ccccc4)c(S(=O)(=O)C(F)(F)F)c3)C2)CC1 (some centres not stated)	8.70	0.113 µM	31 µM (≈ 29.2 µg/mL)	6.94	–	–	0.19 µM·h	5.28 L/kg	89 mL/min/kg	–
CN(C)CC[C@H](CSc1ccccc1)Nc1ccc(S(=O)(=O)NC(=O)c2ccc(N3CCN(Cc4ccccc4-c4ccc(Cl)cc4)CC3)cc2)cc1[N+](=O)[O-] [ABT 737]	–	0.06 µM	7 µM (≈ 5.69 µg/mL)	–	–	–	–	–	–	–
